Source: ChEMBL document CHEMBL3758120, “Synthesis and Mechanism Studies of 1,3-Benzoazolyl Substituted Pyrrolo[2,3-b]pyrazine Derivatives as Nonintercalative Topoisomerase II Catalytic Inhibitors” (J Med Chem, 2016)
Calls of active or inactive are those of the source. The rule behind the calls is not given here.

Key:
[1] = Antiproliferative activity against human HL60/MX2 cells after 48 hrs by MTT assay; format: functional, cell-based; conditions: HL60/MX2, 48 h
Procedure, shortened: (§1)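 Cells seeded at 5000 per well and left overnight, then exposed to increasing concentrations (0-50 μM) for 48 h. […] HL-60/MX2 is a mitoxantrone-selected HL-60 derivative with reduced Topo IIα/β.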

K562 = test: Antiproliferative activity against human K562 cells after 48 hrs by MTT assay; format: functional, cell-based; conditions: K562, 48 h; procedure, shortened: as §1
HEK293 = test: Cytotoxicity against HEK293 cells after 48 hrs by MTT assay; format: cell-based; conditions: Homo sapiens, HEK293, 48 h
HeLa = test: Antiproliferative activity against human HeLa cells after 48 hrs by MTT assay; format: functional, cell-based; procedure, shortened: as §1
A549 = test: Antiproliferative activity against human A549 cells after 48 hrs by MTT assay; format: functional, cell-based; conditions: A549, 48 h; procedure, shortened: as §1
[2] = target: T1, DNA topoisomerase 2-alpha (Homo sapiens, UniProt P11388); test: Inhibition of purified human topoisomerase 2-mediated relaxation of supercoiled pBR322 DNA at 20 uM incubated for 30 mins by agarose gel electrophoresis
Procedure, shortened: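 Reactions contained 0.2 μg supercoiled pBR322 in 50 mM Tris-HCl pH 8.0, 150 mM NaCl, 10 mM MgCl2, 0.5 mM DTT, 30 μg/ml BSA, normally 2 mM ATP (1, 2 or 4 mM in ATP-competition runs). Started with 1 U human Topo II, 30 min at 37 °C, stopped with sarcosyl buffer, run on 1% agarose 1.5 h at 75 V, gel-stained and imaged under UV.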

[3] = target: T1, DNA topoisomerase 2-alpha; conditions: HL-60, 10 uM
[4] = Antiproliferative activity against human HL60 cells after 48 hrs by MTT assay; format: functional, cell-based; conditions: HL-60, 48 h; procedure, shortened: as §1
[5] = target: T2, DNA topoisomerase 1 (Homo sapiens) (UniProt P11387); conditions: 0.6 to 5 uM
T2 sequence (whole entry): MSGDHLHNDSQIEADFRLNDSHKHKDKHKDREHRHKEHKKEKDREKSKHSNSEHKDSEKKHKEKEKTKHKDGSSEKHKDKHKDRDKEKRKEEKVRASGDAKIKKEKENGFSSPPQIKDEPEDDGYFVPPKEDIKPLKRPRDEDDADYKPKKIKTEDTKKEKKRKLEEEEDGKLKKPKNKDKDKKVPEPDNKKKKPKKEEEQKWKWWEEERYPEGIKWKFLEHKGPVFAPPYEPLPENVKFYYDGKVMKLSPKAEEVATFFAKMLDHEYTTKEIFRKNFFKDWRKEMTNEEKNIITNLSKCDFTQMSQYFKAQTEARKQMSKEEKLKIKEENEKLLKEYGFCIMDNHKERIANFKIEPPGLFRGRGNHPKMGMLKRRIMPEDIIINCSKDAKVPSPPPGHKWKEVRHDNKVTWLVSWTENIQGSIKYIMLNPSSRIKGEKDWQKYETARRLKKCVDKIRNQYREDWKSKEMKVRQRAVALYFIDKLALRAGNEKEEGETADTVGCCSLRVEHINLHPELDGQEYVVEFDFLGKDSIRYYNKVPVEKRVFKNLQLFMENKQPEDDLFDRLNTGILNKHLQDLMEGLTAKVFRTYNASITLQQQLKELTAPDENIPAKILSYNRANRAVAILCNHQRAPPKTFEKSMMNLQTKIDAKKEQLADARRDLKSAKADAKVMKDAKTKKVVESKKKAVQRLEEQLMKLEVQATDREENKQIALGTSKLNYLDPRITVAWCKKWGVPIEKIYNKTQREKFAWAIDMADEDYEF

Raji = test: Antiproliferative activity against human Raji cells after 48 hrs by MTT assay; format: functional, cell-based; procedure, shortened: as §1
HL-60 = test: Resistance index, ratio of IC50 for human HL60/MX2 cells to IC50 for HL60 cells; format: functional
Procedure, shortened: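 Resistance index calculated as MTT-derived IC50 (48 h exposure, 0-50 μM, A570 readout) in HL-60/MX2 divided by IC50 in parental HL-60.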

[6] = target: T1, DNA topoisomerase 2-alpha; conditions: 100 uM
[7] = Antiproliferative activity against human MDA-MB-201 cells after 48 hrs by MTT assay; format: functional, cell-based; procedure, shortened: as §1

T1 sequence (P11388 whole entry): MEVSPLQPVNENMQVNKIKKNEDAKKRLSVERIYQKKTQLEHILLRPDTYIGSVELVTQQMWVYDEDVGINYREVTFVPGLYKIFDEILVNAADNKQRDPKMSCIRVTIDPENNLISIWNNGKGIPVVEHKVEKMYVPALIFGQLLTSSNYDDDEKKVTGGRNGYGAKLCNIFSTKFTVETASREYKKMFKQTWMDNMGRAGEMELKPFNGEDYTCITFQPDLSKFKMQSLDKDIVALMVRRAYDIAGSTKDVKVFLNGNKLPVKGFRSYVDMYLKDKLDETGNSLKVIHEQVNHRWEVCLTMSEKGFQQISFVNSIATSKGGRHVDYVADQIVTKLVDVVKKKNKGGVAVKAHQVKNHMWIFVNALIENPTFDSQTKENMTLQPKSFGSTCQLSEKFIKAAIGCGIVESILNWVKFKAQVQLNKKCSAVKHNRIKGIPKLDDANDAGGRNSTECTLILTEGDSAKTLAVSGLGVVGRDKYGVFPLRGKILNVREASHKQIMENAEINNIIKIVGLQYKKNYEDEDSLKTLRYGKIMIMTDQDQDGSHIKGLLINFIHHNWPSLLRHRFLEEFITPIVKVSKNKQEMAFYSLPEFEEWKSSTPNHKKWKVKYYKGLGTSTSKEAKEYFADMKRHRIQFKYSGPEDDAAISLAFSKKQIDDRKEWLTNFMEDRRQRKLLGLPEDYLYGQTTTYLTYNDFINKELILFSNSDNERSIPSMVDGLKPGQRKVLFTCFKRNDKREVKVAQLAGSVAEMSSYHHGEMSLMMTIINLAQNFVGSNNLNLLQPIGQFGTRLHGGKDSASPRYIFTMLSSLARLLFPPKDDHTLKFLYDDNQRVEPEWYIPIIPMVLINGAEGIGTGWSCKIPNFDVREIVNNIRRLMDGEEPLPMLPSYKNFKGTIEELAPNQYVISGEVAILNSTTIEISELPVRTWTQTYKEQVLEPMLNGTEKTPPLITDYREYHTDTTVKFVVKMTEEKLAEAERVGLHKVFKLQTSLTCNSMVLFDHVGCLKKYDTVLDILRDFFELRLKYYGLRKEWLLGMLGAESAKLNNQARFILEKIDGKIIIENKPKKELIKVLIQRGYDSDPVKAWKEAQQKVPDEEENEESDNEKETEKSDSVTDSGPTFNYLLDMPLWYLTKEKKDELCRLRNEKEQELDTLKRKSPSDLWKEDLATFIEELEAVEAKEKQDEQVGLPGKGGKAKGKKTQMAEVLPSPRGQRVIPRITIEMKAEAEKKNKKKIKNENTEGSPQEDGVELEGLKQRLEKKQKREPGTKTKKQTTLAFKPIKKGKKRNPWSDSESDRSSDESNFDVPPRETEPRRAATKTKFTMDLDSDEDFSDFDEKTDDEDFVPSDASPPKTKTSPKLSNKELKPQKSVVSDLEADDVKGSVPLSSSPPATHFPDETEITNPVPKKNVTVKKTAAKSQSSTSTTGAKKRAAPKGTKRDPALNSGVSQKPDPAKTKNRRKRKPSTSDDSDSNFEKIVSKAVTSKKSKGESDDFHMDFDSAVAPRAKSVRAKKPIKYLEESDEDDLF

For `COc1cc([C@@H]2c3cc4c(cc3[C@@H](O[C@@H]3O[C@@H]5CO[C@@H](C)O[C@H]5[C@H](O)[C@H]3O)[C@H]3COC(=O)[C@H]23)OCO4)cc(OC)c1O` [ETOPOSIDE], the IC50 [1] was 9.02 µM, the IC50 (K562) was 0.51 µM and the IC50 (HEK293) was 0.69 µM. The IC50 (HeLa) was 32.5 µM, the IC50 (A549) was 6.74 µM and the inhibition [2] was “Active”. The inhibition [3] was “Active”, the IC50 [4] was 0.16 µM and the inhibition [5] was “Active”. The IC50 (Raji) was 1.68 µM, the “Ratio IC50” value (HL-60) was 56.4 and the inhibition [6] was “Active”. For the same molecule, the IC50 [7] was 31.3 µM.
